Reference: PubChem BioAssay AID652250 (Vanderbilt Specialized Chemistry Center, 2013)
Activity calls are given as the source filed them.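 Rule for the calls: active = compounds leaving under half of the peptide-driven platelet calcium rise; inactive = the rest.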

Biological target: Proteinase-activated receptor 4 (Homo sapiens) (UniProt Q96RI0)
Experiment: inhibition of PAR4-AP calcium signal – cell-based, single concentration, washed platelets, Fluo4 calcium (AID 652250)
Conditions: PAR4-AP calcium Fluo4 fluorescence; for % of max PAR4-AP calcium response: at 10 µM, stronger effect = lower value
How it was run: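 Material – Fluo4-AM-loaded washed human platelets · Also added – PAR4-activating peptide (PAR4-AP) agonist at 80 µM · Signal – fluorescence at 480/540 nm, 1 s intervals · Read-out – peak minus basal RFU as % of per-donor DMSO control · Benchmarks – PAR4-AP-stimulated DMSO control (100%) · Replicates – triplicate wells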

Chain of Proteinase-activated receptor 4 (Homo sapiens) (Q96RI0 whole entry, looked up): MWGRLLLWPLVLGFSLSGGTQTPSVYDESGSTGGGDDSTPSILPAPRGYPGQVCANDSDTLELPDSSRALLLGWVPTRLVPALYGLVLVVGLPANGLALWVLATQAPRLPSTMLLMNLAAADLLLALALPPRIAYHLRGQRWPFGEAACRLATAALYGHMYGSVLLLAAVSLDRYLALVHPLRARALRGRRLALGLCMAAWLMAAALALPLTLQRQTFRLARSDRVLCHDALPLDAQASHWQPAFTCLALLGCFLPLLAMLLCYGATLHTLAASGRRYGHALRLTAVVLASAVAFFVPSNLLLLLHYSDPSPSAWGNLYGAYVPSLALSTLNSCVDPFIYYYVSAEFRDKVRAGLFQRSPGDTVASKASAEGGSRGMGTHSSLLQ

% of max PAR4-AP calcium response | IC50 [µM] | Structure (SMILES)
inactive |  | CC(=O)n1cc(C2C(=O)NN=C2C)c2ccccc21 (centres undefined)
inactive |  | COc1ccc(-c2cn(Cc3cccc(-c4cccs4)c3)c3ccccc23)cn1
inactive |  | COc1cc(Nc2ncnc3c2c(-c2ccccc2)cn3-c2ccccc2)cc(OC)c1OC
inactive |  | O=C(c1cn(CCOc2ccccc2F)c2ccccc12)C(F)(F)F
inactive |  | O=C(Cn1cc(C(=S)N2CCOCC2)c2ccccc21)N1CCOCC1
inactive |  | c1ccc(Cn2cc(CN3CCN(c4ccccc4)CC3)c3ccccc32)cc1
inactive |  | CCOc1ccc(NCC(O)Cn2c(C)c(C)c3ccccc32)cc1 (centres undefined)
inactive |  | CCN(CC)CC(O)Cn1c(C)c(-c2ccccc2)c2cc([N+](=O)[O-])ccc21 (centres undefined)
inactive |  | COc1ccc2c(c1)c(C(=O)CNc1nccs1)c(C)n2C
inactive |  | CC(C)Sc1ncnc2c1c(-c1ccccc1)cn2-c1cccc(F)c1
inactive |  | CSc1ncnc2c1c(-c1ccccc1)cn2-c1ccc(F)cc1
inactive |  | OCc1cn(Cc2ccc(Cl)c(Cl)c2)c2ccccc12
inactive |  | Cc1ccc(-n2cc(-c3ccccc3)c3c(NCc4ccc5c(c4)OCO5)ncnc32)cc1Cl
inactive |  | CCCCNC(=O)n1ccc(C(=O)Nc2ccc(C)cc2C)n1
inactive |  | COc1ccc(-c2cn(Cc3ccccc3)c3ccccc23)c(OC)n1
inactive |  | Cc1c(C)n(CC(O)CNc2ccccc2)c2ccccc12 (centres undefined)
inactive |  | Cc1ccc(-n2cc(-c3ccccc3)c3c(NC4CCCC4)ncnc32)cc1Cl
inactive |  | O=C(Cn1cc(C(=O)C(F)(F)F)c2ccccc21)N1CCCC1
inactive |  | O=C(Cn1cc(C(=O)C(F)(F)F)c2ccccc21)NC1CCCC1
 | 5.4 | COc1ccc(-c2cn(Cc3ccccc3)c3ccccc23)cn1
39.9% |  | S=C(c1cn(CCOc2ccccc2Cl)c2ccccc12)N1CCCCC1
inactive |  | COc1ccc(OC)c(NC(=O)Cc2cn(C)c3ccccc23)c1
inactive |  | CCN1CCN(c2ncnc3c2c(-c2ccccc2)cn3-c2ccc(Br)cc2)CC1

% of max PAR4-AP calcium response | IC50 [µM] | Structure (SMILES)
inactive |  | Cc1cccc(-n2cc(-c3ccccc3)c3c(N4CCN(c5ccccc5)CC4)ncnc32)c1
inactive |  | c1ccc(COc2ccc(-c3cn(Cc4ccccc4)c4ccccc34)cc2)cc1
inactive |  | CCn1c(COC)c(-c2ccccc2)c2cc([N+](=O)[O-])ccc21
inactive |  | Cc1c(C)n(C(=O)CSc2ncccn2)c2ccccc12
inactive |  | Cc1c(C)n(CC(O)CNCCCO)c2ccccc12 (centres undefined)
inactive |  | CNc1ccccc1-n1ccc(-c2ccccc2)n1
inactive |  | COc1ccc2c(c1)c(CC(=O)N1CCC(C(N)=O)CC1)c(C)n2C(=O)c1ccc(Cl)cc1
inactive |  | c1ccc(-c2ccn(-c3ccccc3)n2)cc1
inactive |  | S=C(c1cn(CCCOc2ccccc2Cl)c2ccccc12)N1CCCC1
inactive |  | Fc1ccc(CNc2ncnc3c2c(-c2ccccc2)cn3-c2ccc(F)cc2)cc1
inactive |  | OC(CN1CCCCC1)Cn1c2c(c3ccccc31)CCCC2 (centres undefined)
inactive |  | CCn1ccc(C(=O)Nc2ccc(C(F)(F)F)cc2Cl)n1
inactive |  | Clc1ccc(-n2cc(-c3ccccc3)c3c(N4CCOCC4)ncnc32)cc1
 | 5.27 | COc1ccc(-c2cn(Cc3cccc(Br)c3)c3ccccc23)cn1
inactive |  | c1ccc(Cn2cc(-c3cncnc3)c3ccccc32)cc1
inactive |  | COc1ccc(OCCn2cc(C(=O)C(F)(F)F)c3ccccc32)cc1
inactive |  | c1ccc(CN2CCN(c3ncnc4c3c(-c3ccccc3)cn4-c3ccccc3)CC2)cc1
inactive |  | COc1ccc(NCC(O)Cn2c(C)c(C)c3ccccc32)cc1 (centres undefined)
inactive |  | O=C(c1cn(CCOc2ccc(Cl)cc2)c2ccc(Br)cc12)C(F)(F)F
38% |  | Fc1ccc(OCCn2cc(C(=S)N3CCOCC3)c3ccccc32)cc1
inactive |  | COc1cc(NC(=O)c2ccc3c(c2)c(C)c(C)n3C)cc(OC)c1
inactive |  | O=c1c2ccccc2nc(/C=C/c2cn(Cc3ccccc3)c3ccccc23)n1CCCO
 | 10 | COc1ccc(-c2cn(Cc3ccccc3)c3ccccc23)cc1

% of max PAR4-AP calcium response | IC50 [µM] | Structure (SMILES)
inactive |  | O=C(Nc1cccc(Br)c1)c1ccn(C(=O)Nc2ccc(Cl)cc2)n1
37.4% |  | COc1ccc2c(c1)c(C(=O)OCCN(C)C)c(C)n2C
inactive |  | CCSc1ncnc2c1c(-c1ccccc1)cn2-c1ccc(F)cc1
inactive |  | O=C(N/N=C/c1ccncc1)c1ccn(Cc2ccc(Cl)cc2Cl)n1
inactive |  | OCCCc1cn(-c2ccccc2)c2ccccc12
inactive |  | Cc1cc(C)nc(SCC(=O)n2c(C)c(C)c3ccccc32)n1
inactive |  | COc1ccc2c(c1)c(C(=O)CNc1nc(C)cs1)c(C)n2C
inactive |  | CCn1ccc(C(=O)NC2CCCCC2)n1
inactive |  | Cc1cc(O)cc(O)c1C(=O)Cc1cnn(-c2ccccc2)c1
inactive |  | Cc1ccc(-n2nc(C(=O)N3CCC(C#N)CC3)c3c4ccccc4n(C)c3c2=O)cc1
38.7% |  | COc1ccc(Nc2ncnc3c2c(-c2ccccc2)cn3-c2ccc(Br)cc2)cc1OC
inactive |  | COc1ccc(C(C[N+](=O)[O-])c2c(-c3ccccc3)n(C)c3ccccc23)cc1 (centres undefined)
inactive |  | CCc1nn(-c2ccccc2)c2nc(-c3cccc(OC)c3)c3cc(OC)c(OC)cc3c12
inactive |  | Cc1ccc(OCCn2cc(C(=S)N3CCOCC3)c3ccccc32)cc1
inactive |  | O=C(Cn1cc(C(=O)C(F)(F)F)c2cc(Br)ccc21)N1CCCCC1
inactive |  | CC(=O)n1cc(-c2ccncc2)c2ccccc21
inactive |  | Cn1cc(CC(=O)NCc2cccs2)c2ccccc21
inactive |  | CCOc1ccc(NC(=O)Cn2cc(C(=O)C(F)(F)F)c3ccccc32)cc1
inactive |  | COc1cc(NS(=O)(=O)c2ccc(NC(=O)c3ccc4c(c3)c(C)c(C)n4C)cc2)ncn1
inactive |  | COc1cccc(/C=N/NC(=O)c2ccn(Cc3ccc(Cl)cc3Cl)n2)c1OC
inactive |  | Cc1nc(-c2cnn(-c3ccccc3)c2)c2cc(C)oc2n1
inactive |  | O=C(c1ccccc1F)n1c2c(c3ccccc31)CCCC2
inactive |  | S=C(c1cn(Cc2ccc(Cl)cc2)c2ccccc12)N1CCCC1

% of max PAR4-AP calcium response | IC50 [µM] | Structure (SMILES)
inactive |  | CCOc1ncc(-c2cn(Cc3ccccc3)c3ccccc23)cn1
inactive |  | Cn1cc(CC(=O)NCCN2CCOCC2)c2ccccc21
inactive |  | CC(O)CNc1ncnc2c1c(-c1ccccc1)cn2-c1ccccc1 (centres undefined)
inactive |  | CCN(CCCNC(=O)Cc1cn(C)c2ccccc12)c1ccccc1
inactive |  | CC(C)Nc1ncnc2c1c(-c1ccccc1)cn2-c1cccc(C(F)(F)F)c1
inactive |  | Fc1ccc(CNc2ncnc3c2c(-c2ccccc2)cn3-c2ccc(Br)cc2)cc1
inactive |  | CCc1cc(C(=O)Cc2cnn(-c3ccccc3)c2)c(O)cc1O
inactive |  | CCCCN(C)c1ncnc2c1c(-c1ccccc1)cn2-c1cccc(C)c1
inactive |  | COc1ncc(-c2cn(Cc3ccccc3)c3ccccc23)cn1
inactive |  | O=C(Nc1cccc(Br)c1)c1ccn(C(=O)c2ccc(Cl)cc2)n1
inactive |  | O=C(c1ccccc1)n1cc(-c2nc3cc(Cl)ccc3o2)cn1
inactive |  | COc1cc(OC)cc(-c2cn(Cc3ccccc3)c3ccccc23)c1
inactive |  | Cc1cccc(NCC(O)Cn2c(C)c(C)c3ccccc32)c1C (centres undefined)
inactive |  | Cc1ccc(-n2cc(-c3ccccc3)c3c(N4CCCC4)ncnc32)cc1Cl
inactive |  | Cc1ccc(C)c(NC(=O)Cn2cc(C(=O)C(F)(F)F)c3ccccc32)c1
inactive |  | O=C(c1ccn(C(=O)c2cccc(Cl)c2)n1)N1CCOCC1
inactive |  | CCc1nn(-c2ccccc2)c2nc(-c3ccccc3OC)c3cc(OC)c(OC)cc3c12
inactive |  | CCn1ccc(C(=O)Nc2ccc(Cl)cc2Cl)n1
inactive |  | Fc1ccc(Cn2cc(C(=S)N3CCOCC3)c3ccccc32)cc1
inactive |  | Cn1cc(-c2cn(Cc3ccccc3)c3ccccc23)cn1
inactive |  | CC(=O)c1ccc(N2CCN(c3ncnc4c3c(-c3ccccc3)cn4-c3ccccc3)CC2)cc1
inactive |  | Cn1cc(CCCC(=O)NCc2cccs2)c2ccccc21
inactive |  | Cc1ccc2c(c1)c(-c1ccccc1)c(-c1ccccc1)n2CC(O)CN1CCOCC1 (centres undefined)

Structure (SMILES) | % of max PAR4-AP calcium response | IC50 [µM]
O=C(c1cn(Cc2ccccc2Cl)c2ccccc12)C(F)(F)F | inactive | 
Cc1ccc(OCCCn2cc(C(=O)C(F)(F)F)c3ccccc32)cc1 | inactive | 
